Reference: ChEMBL document CHEMBL1275283, “Synthesis and evaluation of novel stearoyl-CoA desaturase 1 inhibitors: 1'-{6-[5-(pyridin-3-ylmethyl)-1,3,4-oxadiazol-2-yl]pyridazin-3-yl}-3,4-dihydrospiro[chromene-2,4'-piperidine] analogs” (Eur J Med Chem, 2010)
Activity calls are given as the source filed them. No cut-off for these calls is given here.

Assays:
[1] = target: T1, Stearoyl-CoA desaturase (Homo sapiens, UniProt O00767); test: Inhibition of SCD1 in HEK293A cell microsomes assessed as reduction in conversion of [14C]stearic acid to [14C]oleic acid after 30 mins; parameters: species or system HEK293-A, Microsome
T1 sequence (O00767 whole entry): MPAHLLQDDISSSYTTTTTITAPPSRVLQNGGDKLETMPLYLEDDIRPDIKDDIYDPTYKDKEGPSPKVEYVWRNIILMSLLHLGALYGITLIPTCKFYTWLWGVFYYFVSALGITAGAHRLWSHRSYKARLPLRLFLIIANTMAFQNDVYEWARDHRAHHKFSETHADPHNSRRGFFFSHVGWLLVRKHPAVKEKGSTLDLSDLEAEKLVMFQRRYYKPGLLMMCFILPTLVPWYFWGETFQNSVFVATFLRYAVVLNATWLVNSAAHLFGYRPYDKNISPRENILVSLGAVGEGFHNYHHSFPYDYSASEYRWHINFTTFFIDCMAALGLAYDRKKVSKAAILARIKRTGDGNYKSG

[2] = target: T1, Stearoyl-CoA desaturase; test: Inhibition of human SCD1 expressed in HEK293A cells assessed as reduction in conversion of [14C]stearic acid to [14C]oleic acid after 30 mins; format: cell-based, HEK293-A
In short: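 293A cells stably expressing human SCD1 (G418-selected) grown to confluence in DMEM + 10% FBS. Cells preincubated with compound 30 min, then given 0.1 µCi [14C]stearate for 4 h. Lipids saponified in KOH, separated by AgNO3-TLC, and the [14C]oleate/[14C]stearate ratio used as activity. IC50 derived from this read-out.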

[3] = target: T2, Acyl-CoA desaturase 1 (Mus musculus, UniProt P13516); test: Inhibition of SCD1 in mouse microsome assessed as reduction in conversion of [14C]stearic acid to [14C]oleic acid after 30 mins; format: microsomes
T2 sequence (P13516 whole entry): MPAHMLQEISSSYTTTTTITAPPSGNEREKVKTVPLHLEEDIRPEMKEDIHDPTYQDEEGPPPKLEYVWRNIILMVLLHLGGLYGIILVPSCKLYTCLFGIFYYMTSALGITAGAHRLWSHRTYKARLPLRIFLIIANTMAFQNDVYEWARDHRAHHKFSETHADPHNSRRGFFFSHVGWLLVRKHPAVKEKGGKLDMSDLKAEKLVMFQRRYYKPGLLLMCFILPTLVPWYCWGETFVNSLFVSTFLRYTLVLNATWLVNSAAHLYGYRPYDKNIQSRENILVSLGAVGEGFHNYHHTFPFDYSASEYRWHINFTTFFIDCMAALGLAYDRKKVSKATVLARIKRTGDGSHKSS

[4] = tested on: Mus musculus; test: Inhibition of liver SCD1 activity in po dosed db/db mouse assessed as reduction in conversion of [14C]stearic acid to [14C]oleic acid; format: functional; details: read-out: ID50 (the source's name)
In short: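 Seven-week-old male db/db mice dosed by oral gavage 2 h before i.p. [14C]stearate (100 µCi/kg in saline with 2% BSA). Livers harvested 1 h later and homogenized in cold PBS. Saponified homogenate analyzed by AgNO3-TLC for the [14C]oleate/[14C]stearate ratio. ID50 is the dose giving 50% inhibition.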

[5] = Cmax in C57BL/6J mouse at 20 mg/kg, po up to 8 hrs; format: ADME, organism-based; parameters: dose 20 mg/kg, route oral; details: in vivo
In short: (§1)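 Oral gavage via intubation tube at 20 mg/kg in propylene glycol/Tween 4:1, n = 3 C57BL/6J mice. Plasma sampled up to 8 h after dosing. Values are arithmetic means of at least two experiments.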

[6] = Half life in C57BL/6J mouse at 20 mg/kg, po; format: ADME, organism-based; parameters: dose 20 mg/kg, route oral; details: in vivo; in short: as §1
[7] = Aqueous solubility of the compound at acidic JP-1 solution of pH 1.2 by HPLC analysis; format: physicochemical
In short: (§2)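 Solubility measured in purchased aqueous acidic JP-1 (pH 1.2) or neutral JP-2 (pH 6.8) media. Samples analyzed by HPLC, with UV peak area compared to a calibration standard of 250 µM compound in CH3CN/water 1:1. Means of at least two experiments.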

[8] = Tmax in C57BL/6J mouse at 20 mg/kg, po; format: ADME, organism-based; parameters: dose 20 mg/kg, route oral; details: in vivo; in short: as §1
[9] = AUC (0 to 8 hrs) in C57BL/6J mouse at 20 mg/kg, po; format: ADME, organism-based; parameters: time < 8 hr, dose 20 mg/kg, route oral; details: plasma; in short: as §1
[10] = Aqueous solubility of the compound at neutral JP-2 solution of pH 6.8 by HPLC analysis; format: physicochemical; in short: as §2
[11] = target: Cytochrome P450 3A4 (Homo sapiens, UniProt P08684); test: Inhibition of CYP3A4; format: ADME
Sequence of Cytochrome P450 3A4 (P08684 whole entry): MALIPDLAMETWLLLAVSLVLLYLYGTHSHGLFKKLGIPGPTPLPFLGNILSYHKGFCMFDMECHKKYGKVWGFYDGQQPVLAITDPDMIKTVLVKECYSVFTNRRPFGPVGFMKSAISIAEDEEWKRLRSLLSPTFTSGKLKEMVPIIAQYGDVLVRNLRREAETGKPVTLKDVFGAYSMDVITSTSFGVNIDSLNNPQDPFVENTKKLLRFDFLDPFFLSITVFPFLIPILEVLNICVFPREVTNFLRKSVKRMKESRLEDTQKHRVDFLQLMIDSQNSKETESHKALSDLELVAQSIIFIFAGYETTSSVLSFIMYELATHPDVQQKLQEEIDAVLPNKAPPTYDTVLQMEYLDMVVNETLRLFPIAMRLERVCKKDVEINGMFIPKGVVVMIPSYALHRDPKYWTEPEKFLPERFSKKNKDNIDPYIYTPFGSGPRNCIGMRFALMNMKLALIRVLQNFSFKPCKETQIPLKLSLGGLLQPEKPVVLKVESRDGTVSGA

[12] = tested on: Mus musculus; test: Inhibition of delta-(9)-desaturase in C57BL/6J mouse assessed as reduction in plasma desaturation index (C18:1/C18:0) at 1 mg/kg, po QD for 7 days measured post last dose; format: functional, organism-based; parameters: dose 1 mg/kg
In short: (§3)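 Nine-week-old male C57BL/6J mice on a high-carbohydrate diet (77.8 kcal% carbohydrate) for 7 days. Oral gavage once daily each evening at 0.3, 1, 3 or 10 mg/kg in propylene glycol/Tween 80 (4/1); n = 4. Serum taken the morning after the seventh dose, saponified in methanolic KOH and extracted with hexane. Index is oleate/stearate.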

[13] = tested on: Mus musculus; test: Toxicity in C57BL/6J mouse assessed change in organ morphology up to 10 mg/kg, po QD for 7 days measured post last dose by autopsy; format: organism-based; parameters: dose 10 mg/kg, route oral; details: in vivo, 168 h
[14] = target: Cytochrome P450 2C9 (Homo sapiens, UniProt P11712); test: Inhibition of CYP2C9; format: ADME
Sequence of Cytochrome P450 2C9 (P11712 whole entry): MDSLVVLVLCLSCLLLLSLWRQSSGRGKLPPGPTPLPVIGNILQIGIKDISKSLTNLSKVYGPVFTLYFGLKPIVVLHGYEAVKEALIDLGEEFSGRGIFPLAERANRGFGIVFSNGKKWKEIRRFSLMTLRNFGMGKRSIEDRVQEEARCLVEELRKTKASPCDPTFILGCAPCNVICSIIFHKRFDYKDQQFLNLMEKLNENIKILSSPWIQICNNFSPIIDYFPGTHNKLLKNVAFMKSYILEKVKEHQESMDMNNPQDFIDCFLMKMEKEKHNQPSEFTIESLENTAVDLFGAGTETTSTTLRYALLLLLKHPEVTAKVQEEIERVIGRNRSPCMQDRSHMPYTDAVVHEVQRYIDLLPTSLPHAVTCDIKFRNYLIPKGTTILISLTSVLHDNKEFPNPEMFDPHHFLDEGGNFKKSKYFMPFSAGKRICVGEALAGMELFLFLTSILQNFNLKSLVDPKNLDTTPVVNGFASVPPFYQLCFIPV

[15] = tested on: Mus musculus; test: Inhibition of delta-(9)-desaturase in po dosed C57BL/6J mouse assessed as reduction in plasma desaturation index (C18:1/C18:0) QD for 7 days measured post last dose; format: functional, organism-based; in short: as §3
[16] = target: Cytochrome P450 2C19 (Homo sapiens, UniProt P33261); test: Inhibition of CYP2C19; format: ADME
Sequence of Cytochrome P450 2C19 (P33261 whole entry): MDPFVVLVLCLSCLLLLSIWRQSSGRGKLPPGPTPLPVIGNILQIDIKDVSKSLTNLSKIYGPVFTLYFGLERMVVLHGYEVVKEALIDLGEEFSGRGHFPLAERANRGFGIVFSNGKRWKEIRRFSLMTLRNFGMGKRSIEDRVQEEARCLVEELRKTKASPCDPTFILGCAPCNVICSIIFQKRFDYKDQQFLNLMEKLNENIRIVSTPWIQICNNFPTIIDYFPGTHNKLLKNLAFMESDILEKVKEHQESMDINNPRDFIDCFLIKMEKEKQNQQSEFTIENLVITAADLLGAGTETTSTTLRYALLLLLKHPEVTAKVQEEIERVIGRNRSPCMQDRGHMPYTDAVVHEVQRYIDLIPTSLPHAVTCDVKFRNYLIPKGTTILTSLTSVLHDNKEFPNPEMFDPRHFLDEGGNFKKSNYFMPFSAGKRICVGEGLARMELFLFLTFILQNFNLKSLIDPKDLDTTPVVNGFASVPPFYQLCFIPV

[17] = tested on: Mus musculus; test: Toxicity in C57BL/6J mouse assessed occurrence of mild eye fissures at 3 to 10 mg/kg, po QD for 7 days measured post last dose; format: organism-based; parameters: dose 3-10 mg/kg, route oral; details: in vivo, 168 h
[18] = tested on: Mus musculus; test: Toxicity in C57BL/6J mouse assessed change in size of […] at 3 to 10 mg/kg, po QD for 7 days measured post last dose; format: organism-based; parameters: dose 3-10 mg/kg, route oral; details: in vivo, 168 h
[19] = tested on: Mus musculus; test: Inhibition of delta-(9)-desaturase in C57BL/6J mouse assessed as reduction in plasma desaturation index (C18:1/C18:0) at 10 mg/kg, po QD for 7 days measured post last dose; format: functional; details: 168 h; in short: as §3
[20] = target: T3, Cytochrome P450 1A2 (Homo sapiens, UniProt P05177); test: Inhibition of CYP1A2; format: ADME
T3 sequence (P05177 whole entry): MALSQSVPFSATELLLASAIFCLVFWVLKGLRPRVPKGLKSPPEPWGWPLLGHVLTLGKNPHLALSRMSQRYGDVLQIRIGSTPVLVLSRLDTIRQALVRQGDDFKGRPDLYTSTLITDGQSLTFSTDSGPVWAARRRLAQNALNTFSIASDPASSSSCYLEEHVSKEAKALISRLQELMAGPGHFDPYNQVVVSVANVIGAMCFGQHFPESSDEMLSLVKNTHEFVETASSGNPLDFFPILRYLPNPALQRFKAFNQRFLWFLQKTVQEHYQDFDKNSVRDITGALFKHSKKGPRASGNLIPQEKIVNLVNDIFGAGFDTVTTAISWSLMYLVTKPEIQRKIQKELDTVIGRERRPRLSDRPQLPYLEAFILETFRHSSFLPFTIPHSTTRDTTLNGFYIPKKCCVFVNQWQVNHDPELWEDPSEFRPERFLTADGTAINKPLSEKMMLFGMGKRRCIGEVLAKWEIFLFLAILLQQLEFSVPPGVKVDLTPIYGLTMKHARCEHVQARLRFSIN

[21] = Half life in C57BL/6J mouse at 5 mg/kg, iv; format: ADME, organism-based; parameters: dose 5 mg/kg, route intravenous; details: in vivo
In short: (§4)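 Single intravenous tail-vein injection, 5 mg/kg in DMA/Tween80/saline 10:10:80, C57BL/6J mice (n = 2). Plasma collected up to 8 h post-dose. Means of at least two experiments.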

[22] = target: Cytochrome P450 2D6 (Homo sapiens, UniProt P10635); test: Inhibition of CYP2D6; format: ADME
Sequence of Cytochrome P450 2D6 (P10635 whole entry): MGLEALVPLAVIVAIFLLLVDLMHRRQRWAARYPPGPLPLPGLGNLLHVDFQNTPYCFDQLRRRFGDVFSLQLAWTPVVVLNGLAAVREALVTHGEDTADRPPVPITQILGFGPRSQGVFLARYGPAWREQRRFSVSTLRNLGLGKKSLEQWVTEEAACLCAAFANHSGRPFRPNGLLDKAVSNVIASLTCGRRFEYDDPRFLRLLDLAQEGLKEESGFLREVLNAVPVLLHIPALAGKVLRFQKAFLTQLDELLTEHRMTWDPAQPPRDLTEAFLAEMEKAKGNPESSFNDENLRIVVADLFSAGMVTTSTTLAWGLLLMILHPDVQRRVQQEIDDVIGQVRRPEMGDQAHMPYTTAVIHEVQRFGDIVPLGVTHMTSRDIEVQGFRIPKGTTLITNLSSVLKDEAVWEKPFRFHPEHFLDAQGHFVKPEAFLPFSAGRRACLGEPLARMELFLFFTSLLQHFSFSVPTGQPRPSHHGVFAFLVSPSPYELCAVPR

[23] = Metabolic stability of the compound in human liver microsomes after 30 mins; format: ADME, Microsome; details: read-out: Stability
In short: (§5)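 Stability reported as % parent remaining after 30 min incubation with murine or human liver microsomes. Means of at least two experiments.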

[24] = tested on: Mus musculus; test: Inhibition of delta-(9)-desaturase in C57BL/6J mouse assessed as reduction in plasma desaturation index (C18:1/C18:0) at 0.3 mg/kg, po QD for 7 days measured post last dose; format: functional; details: 168 h; in short: as §3
[25] = tested on: Mus musculus; test: Toxicity in C57BL/6J mouse assessed as abnormalities in skin at 10 mg/kg, po QD for 7 days measured post last dose; format: organism-based; parameters: dose 10 mg/kg, route oral; details: in vivo, 168 h
[26] = Clearance in C57BL/6J mouse at 5 mg/kg, iv up to 8 hrs; format: ADME, organism-based; parameters: dose 5 mg/kg, route intravenous; details: in vivo; in short: as §4
[27] = Volume of distribution in C57BL/6J mouse at 5 mg/kg, iv up to 8 hrs; format: ADME, organism-based; parameters: dose 5 mg/kg, route intravenous; details: in vivo; in short: as §4
[28] = Metabolic stability of the compound in mouse liver microsomes after 30 mins; format: ADME, Microsome; details: read-out: Stability; in short: as §5
[29] = Oral bioavailability in C57BL/6J mouse at 20 mg/kg up to 8 hrs; format: ADME, organism-based; details: in vivo
In short: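 Bioavailability derived from plasma exposure after oral dosing (20 mg/kg, PG/Tween 4:1 by intubation tube, n = 3) and intravenous tail-vein dosing (5 mg/kg, DMA/Tween80/saline 10:10:80, n = 2) in C57BL/6J mice. Plasma sampled up to 8 h.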

[30] = tested on: Mus musculus; test: Toxicity in C57BL/6J mouse assessed change in size of Harderian gland at 3 to 10 mg/kg, po QD for 7 days measured post last dose; format: organism-based; parameters: dose 3-10 mg/kg, route oral; details: in vivo, 168 h

Compound	IC50 [1] [nM]	IC50 [2] [nM]	IC50 [3] [nM]	Cmax [5] [ng/mL]	half-life [6] [min]	solubility [7] [µM]	Tmax [8] [h]	AUC(0-t) at 8 h [9] [ng·h/mL]	solubility [10] [µM]	ED50 [4] [mg/kg]	other results
c1ccc2c(c1)CCC1(CCN(c3ccc(-c4nnc(Cc5ccncc5)o4)nn3)CC1)O2	6	7	4							7	
c1ccc(Cc2nnc(-c3ccc(N4CCC5(CCc6ccccc6O5)CC4)nn3)o2)nc1	4	9	3							6	

The next lines start with results.

IC50 [1] [nM]	IC50 [2] [nM]	IC50 [3] [nM]	Cmax [5] [ng/mL]	half-life [6] [min]	solubility [7] [µM]	Tmax [8] [h]	AUC(0-t) at 8 h [9] [ng·h/mL]	solubility [10] [µM]	Compound	ED50 [4] [mg/kg]	other results
0.06	1	0.04	690	42	> 50	0.8	1400	< 0.5	Clc1cccc2c1CCC1(CCN(c3ccc(-c4nnc(Cc5cccnc5)o4)nn3)CC1)O2	1	
0.3	0.7	2	2900	60	> 100	1.3	6800	< 0.5	Fc1cccc2c1CCC1(CCN(c3ccc(-c4nnc(Cc5cccnc5)o4)nn3)CC1)O2	0.6	IC50 [11]: 1600 nM; inhibition [12]: Active; Activity [13]: Non-toxic; IC50 [14]: 3 µM; inhibition [15]: Dose-dependent effect; IC50 [16]: 14 µM; Activity [17]: Toxic; Activity [18]: Non-toxic; inhibition in vivo at 10 mg/kg [19]: 66%; IC50 [20]: 18 µM; half-life [21]: 24 min; IC50 [22]: 27 µM; remaining at 0.5 h [23]: 65%; inhibition in vivo at 0.3 mg/kg [24]: 32%; Activity [25]: Non-toxic; clearance [26]: 53 mL/min/kg; Vd [27]: 1.3 L/kg; remaining at 0.5 h [28]: 51%; bioavailability [29]: > 95%; Activity [30]: Non-toxic
0.1	1	0.5							Fc1ccc(F)c2c1CCC1(CCN(c3ccc(-c4nnc(Cc5cccnc5)o4)nn3)CC1)O2	< 2	
